# Assay outcomes deposited in PubChem by several laboratories.
# A selection: hits, their analogues and other compounds. The true share with any hit is near 3.9%.
# APP 5'UTR act: APP 5'UTR luciferase reporter activation; SH-SY5Y APP 5'UTR luciferase reporter, luminescence; zero percent = DMSO vehicle wells; activation, % at 2 µM; AID 1276; 1% of 190,000 active;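 active means activation above a set limit, based on mean plus 3 SD of controls, cut at about 140% in these data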
# STAT1 activator: STAT1 signaling activation; NIH 3T3 STAT1-luciferase reporter, IFN-gamma, luminescence; 100% = IFN-gamma alone, no compound; activation (% of control), % at 5.5 µM; 2.6% of 200,000 active;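 active means activation above the screen-wide mean activation plus 3 SD, cut at about 130% in these data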
# Rad51 HR inh: blocks human Rad51 in homologous recombination | AID 1385 | hRad51 DNA strand exchange, fluorescence dequenching | inhibition, % at 10 µM | 0.085% of 200,000 active;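 active means inhibition above 40% at the single screening dose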
# Target sequence (Q06609 whole entry, looked up): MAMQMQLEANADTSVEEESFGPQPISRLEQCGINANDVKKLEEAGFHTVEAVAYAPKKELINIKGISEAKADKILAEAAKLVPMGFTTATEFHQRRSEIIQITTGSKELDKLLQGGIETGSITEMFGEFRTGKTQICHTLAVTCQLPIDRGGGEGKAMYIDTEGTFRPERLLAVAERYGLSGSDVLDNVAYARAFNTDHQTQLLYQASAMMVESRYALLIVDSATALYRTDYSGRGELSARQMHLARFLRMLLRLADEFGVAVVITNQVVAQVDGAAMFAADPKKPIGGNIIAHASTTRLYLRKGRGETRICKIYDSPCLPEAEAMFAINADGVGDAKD
#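 material = hRad51 filaments on single-stranded DNA | timing = filaments 15 min 37 °C, then compound 30 min | signal = FRET fluorescence dequenching, excitation 485 nm, emission 520 nm | benchmarks = control wells and blank wells on each plate | evaluation = percent inhibition relative to plate controls and blanks | compound = 10 µM final, single point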
# FLuc stim CS: affects firefly luciferase, flagging false hits in luciferase stimulation screens. AID 1027. 200,000 tested, under 10 active. activation factor at 10 µM. P08659. ATPlite luciferase biochemical, luminescence, 10 min; 0 = ATP-free wells, 1 = DMSO control;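 active means luciferase activation factor, scaled between plate controls, of at least 2 with compound at 10 µM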
#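 System: Luciferase/luciferin detection reagent, cell-free biochemical luciferase assay | Medium: PBS buffer for ATP | Dosing: Test compounds dosed from 2 mM stocks in 100% DMSO | Timing: 10 min at ambient temperature | Signal: Luminescence measurement of luciferase light output | Evaluation: Luciferase activation, seen as luminescence increase over controls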
# NF-kB neuron act: raises NF-kB expression in human neuronal cells; 1.6% of 190,000 active; NF-kB reporter expression; active compounds read high; AID 1239; fold change at 12.5 µM; in the data active means fold change above about 3.3
# FLuc inh counter: counter-screen for luciferase assay inhibitors: firefly luciferase inhibition; P08659; ATPLite firefly luciferase biochemical luminescence, 10 min; inhibition, % at 10 µM; 1.5% of 200,000 active; AID 1006;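 active means inhibition above about 50% when tested at 10 µM, limit read from the data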
# Numbers stand for hits; n = inactive; x = no result shown.
SMILES,APP 5'UTR act,STAT1 activator,Rad51 HR inh,FLuc stim CS,NF-kB neuron act,FLuc inh counter
O=C(NC1=NCCS1)C1COc2ccccc2O1 (stereo not drawn),n,n,n,n,n,76
Cc1cc(C2=NNC(=NC3CC3)SC2)c(C)n1-c1c(C)n(C)n(-c2ccccc2)c1=O,n,n,x,n,n,n
N=C1c2ccccc2CN1c1ccc(N2CCOCC2)c(S(=O)(=O)Nc2ccc(Cl)cc2)c1,x,x,n,x,x,x
COc1ccc(C2=NNC(=O)CC2)cc1,n,n,x,n,n,n
c1ccc2c(c1)CCN(c1nc3cc4c(cc3s1)OCCO4)C2,148,n,n,n,n,89
NC(=O)C1CCN(CC(=O)NC(=O)NC2CCCC2)CC1,n,n,n,n,n,n
Nc1c(C(=O)N2CCOCC2)sc2nc3c(cc12)CCC3,n,n,n,n,3.4,n
COc1ccc(NC(=O)CSc2nnc(-c3ccncc3)n2CC2CCCO2)c(OC)c1 (stereo not drawn),n,n,n,n,n,n
CC1(C(=O)OCC(=O)c2c[nH]c3ccccc23)CC1(Cl)Cl (stereo not drawn),145,138,x,n,n,n
COc1ccc(-c2noc(-c3cccc(Cl)c3)n2)cc1OC,n,n,x,n,n,n
CCOC(=O)c1nnsc1N,x,x,n,x,x,x
c1ccc(-c2noc(COc3ccc4c(c3)OCO4)n2)cc1,n,n,n,n,4.1,n
CC(C)N=C(NS(=O)(=O)c1ccccc1)C(Cl)(Cl)Cl,n,n,n,n,n,n
O=C(COC(=O)c1ccc2ccccc2n1)c1ccccc1,n,n,n,n,n,60
CC(C)(C)c1ccc(OCC(O)CSc2ncn[nH]2)cc1 (stereo not drawn),n,134.5,n,n,n,n
OC(COc1ccccc1)CSc1ncn[nH]1 (stereo not drawn),n,n,n,n,n,n
CCOc1ccc(-c2c(C(=O)N/N=C/c3ccc(OC)cc3)nnn2-c2nonc2N)cc1,n,n,x,n,n,n
CC1CN/C(=C\C(=O)c2ccccc2)C(=O)N1 (stereo not drawn),n,138,n,n,n,n
Cc1cccn2cc(-c3ccc4c(c3)NC(=O)CO4)nc12,x,x,n,x,x,x
CC(C)c1ccc2oc(-c3ccc(NC(=O)c4ncn[nH]4)cc3)nc2c1,n,136,n,n,n,n
CCNC(=O)CSc1nnc(-c2cccs2)o1,n,n,n,n,n,n
CCOC(=O)Cc1csc(NC(=O)c2cc3c(s2)CCCC3)n1,n,n,n,n,n,61.1
CCOC(=O)COn1c(=O)c(-c2cc3ccccc3o2)[n+]([O-])c2ccccc21,n,142,n,n,n,52
COC(=O)C1SCC2C(=O)N(Cc3ccc(Cl)c(Cl)c3)CC(=O)N21 (stereo not drawn),n,n,n,n,n,n
N#Cc1cc2c(nc1SCC(=O)Nc1nccs1)CCCCC2,195,n,n,n,n,n
SMILES,APP 5'UTR act,STAT1 activator,Rad51 HR inh,FLuc stim CS,NF-kB neuron act,FLuc inh counter
Cc1ccc2nc(-c3ccc(NC(=O)COC(=O)c4ccco4)cc3)sc2c1,148,141,n,n,4.3,n
COc1ccc(Oc2nnnn2-c2ccccc2)cc1,n,n,n,n,n,n
COc1ccccc1-c1nc(-c2ccc(Br)o2)no1,218,157,n,n,6.7,n
CN1CCN(c2ccc(NC(=O)c3ccccc3Br)cc2)CC1,n,n,x,n,n,n
COCCn1c(N/N=C(C)/C=C/c2ccccc2)nc2c1c(=O)[nH]c(=O)n2C,n,n,n,n,n,n
Cc1c(N=Cc2nc3ccccc3n2C)c(=O)n(-c2ccccc2)n1C,n,n,n,n,n,83
Clc1ccc(COn2c(-c3ccccc3)nc3ccccc32)cc1,x,n,n,n,n,n
CCC(=O)Nc1cccc(NC(=O)c2ccc(C)cc2Cl)c1,n,n,n,n,n,n
COc1ccc(-c2nc3cc([N+](=O)[O-])ccc3o2)cc1,170,150,x,n,5.2,n
O=c1[nH]nc(SCc2ccccc2)n1C1CC2C=CC1C2 (stereo not drawn),x,x,n,x,x,x
OC1CCN(c2c3c(nc4cc(-c5ccc(Cl)cc5)nn24)CCC3)CC1,n,n,n,n,n,n
CCCCC(=O)N(Cc1ccc(-c2ccccc2-c2nn[nH]n2)cc1)[C@H](C(=O)O)C(C)C,x,x,n,n,x,n
COC(=O)c1c(C)[nH]c(C(=O)/C=C/c2ccccc2)c1C,n,140,n,n,n,58
COc1ccc(C2=NN(C(=O)CN3CCCCC3)C(c3ccc(C)cc3)C2)cc1 (stereo not drawn),n,n,n,n,n,n
Cc1sc2ncn(CC(=O)NCCCC(=O)N3CCN(Cc4ccc5c(c4)OCO5)CC3)c(=O)c2c1C,n,n,n,n,n,n
Clc1ccc(-c2csc(Nc3ccccc3)[n+]2Cc2ccco2)c(Cl)c1,n,140.4,n,n,n,n
CCn1nc(C)c(CNCc2cn[nH]c2-c2cc3ccccc3o2)c1C,x,x,n,x,x,x
O=C(COc1ccc(F)cc1)N1CCC(c2ccccc2)C1 (stereo not drawn),n,136,n,n,n,n
CCC(CO)Nc1ncnc2c1cnn2-c1ccc(OC)cc1 (stereo not drawn),148,147,n,n,n,n
O=c1c2cc(N3CCOCC3)ccc2[nH]c(=S)n1CCc1ccccc1,n,131.6,x,n,n,n
Cc1ccc(NC(=O)C(=O)NCc2ccc(/C=N/NC(=O)c3c(C)nc4ccccn34)o2)cc1,n,n,n,n,n,72.6
Cc1ccn2c(Nc3ccccc3C)c(-c3ccncc3)nc2c1,n,n,n,n,n,n
Cc1csc(NC(=O)c2cc3c(s2)CCCC3)n1,164.6,n,n,n,n,93.6
O=C(NCCc1ccccc1)C(=O)Nc1ccc2c(c1)OCCO2,n,n,n,n,n,n
O=C(CSc1ccccc1)Nc1nccs1,n,n,n,n,n,n
SMILES,APP 5'UTR act,STAT1 activator,Rad51 HR inh,FLuc stim CS,NF-kB neuron act,FLuc inh counter
O=C1C(C=NCc2ccncc2)=C(O)c2ccccc21,n,n,n,n,n,n
COc1ccccc1OCCNC(=O)c1cc(F)c(F)cc1Cl,n,n,n,n,n,n
C(=N\Nc1nc2ccccc2[nH]1)/c1ccccc1,n,n,n,n,n,n
CC(C)NC(=S)N/N=C1\CCCc2ccccc21,n,n,n,n,n,n
COc1cc(/C=N/O)ccc1OCc1ccc(C(=O)O)cc1,n,n,n,n,3.4,88
O=C(/C=C/c1ccco1)Nc1sc2c(c1C(=O)O)CCC2,n,n,n,n,n,n
O=C(O)CCC(=O)Nc1ccc(N=Nc2ccccc2)cc1,n,n,n,n,n,n
Cc1cc(C)cc(OCc2ccc(C(=O)NN)o2)c1,x,x,n,x,x,x
CNc1ccccc(-c2ccc3cc4c(cc3n2)OCO4)c1=O,n,n,x,n,n,53
CC(C)OC(=O)Cn1cc(C#N)c2ccccc21,n,n,n,n,n,n
Cc1cccc2sc(NC(=O)c3ccc(Cl)s3)nc12,n,n,n,n,n,n
Fc1ccc(F)c(C2=NNC(=Nc3ccccc3F)SC2)c1,n,143,n,n,5.1,n
Cc1ccc(-c2ccc(SCC(=O)Nc3ccc4c(c3)OCCO4)nn2)cc1,n,n,n,n,n,57
O=C(COc1ccccc1)Nc1ccc(-c2nnc(-c3ccco3)o2)cc1,n,n,n,n,n,n
